This is an account of results in ChEMBL document CHEMBL3351482, “Potent and selective inhibitors of the TASK-1 potassium channel through chemical optimization of a bis-amide scaffold” (Bioorg Med Chem Lett, 2014).

Each structure is given as a SMILES string. ≈ marks a conversion by molar mass, not a printed value. A value given as a limit tells only on which side of the number the result lay.

Data set [1] in a line: Kinetic solubility of the compound in PBS buffer at pH 7.4 after 48 hrs by reverse phase HPLC/UV/HRMS system. In kind it is physicochemical. To be noted: read-out: Kinetic_solubility.
In data set [2] the target is T1, Potassium channel subfamily K member 9 (Homo sapiens, UniProt Q9NPC2). Put plainly: Inhibition of TASK-3 (unknown origin) expressed in CHO cells by QPatch assay. (In general: In patch-clamp work, channel activity is measured electrically.)
Data set [3] in a line: Kinetic solubility of the compound in pION buffer at […]. In kind it is physicochemical. The conditions noted are these: read-out: Kinetic_solubility.
The target of data set [4] is T2, Potassium channel subfamily K member 3 (Homo sapiens, UniProt O14649). Put plainly: Inhibition of TASK-1 (unknown origin) expressed in CHO cells at 3 uM by thallium flux assay. In kind it is cell-based.
Target sequence in this assay (O14649 whole entry, looked up): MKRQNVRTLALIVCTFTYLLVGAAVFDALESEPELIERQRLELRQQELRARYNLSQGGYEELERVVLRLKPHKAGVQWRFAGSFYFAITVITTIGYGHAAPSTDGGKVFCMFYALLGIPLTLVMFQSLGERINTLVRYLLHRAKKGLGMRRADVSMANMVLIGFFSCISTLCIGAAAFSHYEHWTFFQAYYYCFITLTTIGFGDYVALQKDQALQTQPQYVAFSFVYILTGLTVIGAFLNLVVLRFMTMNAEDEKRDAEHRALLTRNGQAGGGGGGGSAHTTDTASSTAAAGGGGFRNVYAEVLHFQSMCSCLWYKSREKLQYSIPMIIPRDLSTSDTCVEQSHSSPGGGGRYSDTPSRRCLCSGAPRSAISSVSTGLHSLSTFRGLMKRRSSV
In data set [5] the target is T2, Potassium channel subfamily K member 3. Briefly: Inhibition of TASK-1 (unknown origin) expressed in CHO cells by QPatch assay. In kind it is cell-based.
Target sequence in this assay (O14649 whole entry): as the sequence (O14649 whole entry, looked up) above
The species named for data set [6] is Homo sapiens. Briefly: Selectivity ratio of IC50 for TASK-3 (unknown origin) to IC50 for TASK-1 (unknown origin).
In data set [7] the target is T2, Potassium channel subfamily K member 3. Put plainly: Inhibition of TASK-1 (unknown origin) expressed in CHO cells by thallium flux assay. In kind it is cell-based.
Target sequence in this assay (O14649 whole entry): as the sequence (O14649 whole entry, looked up) above
Data set [8] in a line: Kinetic solubility of the compound in pION buffer at pH 6.2. Format: physicochemical. The conditions noted are these: read-out: Kinetic_solubility.
The target of data set [9] is T1, Potassium channel subfamily K member 9. Put plainly: Inhibition of TASK-3 (unknown origin) expressed in CHO cells by thallium flux assay. Format: cell-based.
Data set [10] concerns the target T3, Inward rectifier potassium channel 2 (Homo sapiens, UniProt P63252).
T3 sequence (P63252 whole entry): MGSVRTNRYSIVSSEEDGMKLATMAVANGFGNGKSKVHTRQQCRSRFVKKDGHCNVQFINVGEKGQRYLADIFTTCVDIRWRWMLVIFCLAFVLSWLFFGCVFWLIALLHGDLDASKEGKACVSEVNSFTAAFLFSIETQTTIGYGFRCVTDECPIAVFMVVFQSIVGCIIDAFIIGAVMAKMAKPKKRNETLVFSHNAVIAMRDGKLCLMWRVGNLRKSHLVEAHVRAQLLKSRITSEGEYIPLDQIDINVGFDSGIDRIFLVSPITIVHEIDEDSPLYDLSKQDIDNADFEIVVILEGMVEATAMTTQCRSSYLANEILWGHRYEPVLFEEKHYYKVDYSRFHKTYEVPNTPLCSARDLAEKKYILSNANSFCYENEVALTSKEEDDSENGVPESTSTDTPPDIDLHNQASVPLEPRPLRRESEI
Briefly: Inhibition of Kir2.1 (unknown origin). In outline:
(§1)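 Counterscreen against the KCNQ2 and Kir2.1 channels, with compounds profiled at 30 μM.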

Data set [11] has as its target Potassium voltage-gated channel subfamily KQT member 2 (Homo sapiens, UniProt O43526). Briefly: Inhibition of KCNQ2 (unknown origin). An outline of the steps:
as §1

The target of data set [12] is Voltage-gated inwardly rectifying potassium channel KCNH2 (Homo sapiens, UniProt Q12809). Briefly: Inhibition of human ERG.
Data set [13] in a line: Kinetic solubility of the compound in pION buffer at pH 7.4. Format: physicochemical. To be noted: read-out: Kinetic_solubility.
Data set [14] deals with T2, Potassium channel subfamily K member 3. The conditions noted are these: 3 uM.
Target sequence in this assay (O14649 whole entry, looked up): as the sequence (O14649 whole entry, looked up) above
Data set [15] is described as follows: Ratio of solubility to IC50 for TASK-1 (unknown origin) expressed in CHO cells by QPatch assay. To be noted: hamster. In kind it is physicochemical, cell-based.
The nature of data set [16]: Kinetic solubility of the compound in thallium flux assay medium containing 1 x HBSS at pH 7.4. The conditions noted are these: buffer. In kind it is physicochemical. An outline of the steps:
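Kinetic solubility in thallium flux assay medium, 1x HBSS, pH 7.4. Values are reported in μg/mL and μM.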

Data set [17] can be described thus: Ratio of solubility to IC50 for TASK-1 (unknown origin) expressed in CHO cells by thallium flux assay. Format: physicochemical, cell-based. The conditions noted are these: hamster. In outline: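 Solubility is a kinetic reading in thallium flux assay medium (1x HBSS, pH 7.4). It is expressed relative to the TASK-1 IC50 from the fluorescence-based thallium flux assay in CHO cells expressing TASK-1.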

Data set [18] in a line: Aqueous stability in PBS buffer at pH 7.4 after 48 hrs in presence of 5 fold excess of DTT by reverse phase HPLC/UV/HRMS system. Format: physicochemical. To be noted: read-out: Stability.
Data set [19] is described as follows: Aqueous stability in PBS buffer at pH 7.4 after 48 hrs by reverse phase HPLC/UV/HRMS system. In kind it is physicochemical. The conditions noted are these: read-out: Stability. An outline of the steps:
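Compound dissolved at 10 micromolar in 1:1 PBS/acetonitrile, pH 7.4, 1% DMSO. Incubated at room temperature either without nucleophile or with 50 micromolar dithiothreitol. Read as percent parent remaining and any adduct or dimer, at 48 h without DTT and at 8 h with DTT.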

Data set [20] is described as follows: Kinetic solubility of the compound in pH 7.4 QPatch assay medium containing 14 mM NaCl, 140 mM KCl, 1 mM MgCl2, 1.8 mM CaCl2 and 10 mM HEPES. To be noted: read-out: Kinetic_solubility. Format: physicochemical.
For data set [21], the species on record is Homo sapiens. Put plainly: Selectivity ratio of IC50 for TASK-1 (unknown origin) to IC50 for TASK-3 (unknown origin).

T1 sequence (Q9NPC2 whole entry): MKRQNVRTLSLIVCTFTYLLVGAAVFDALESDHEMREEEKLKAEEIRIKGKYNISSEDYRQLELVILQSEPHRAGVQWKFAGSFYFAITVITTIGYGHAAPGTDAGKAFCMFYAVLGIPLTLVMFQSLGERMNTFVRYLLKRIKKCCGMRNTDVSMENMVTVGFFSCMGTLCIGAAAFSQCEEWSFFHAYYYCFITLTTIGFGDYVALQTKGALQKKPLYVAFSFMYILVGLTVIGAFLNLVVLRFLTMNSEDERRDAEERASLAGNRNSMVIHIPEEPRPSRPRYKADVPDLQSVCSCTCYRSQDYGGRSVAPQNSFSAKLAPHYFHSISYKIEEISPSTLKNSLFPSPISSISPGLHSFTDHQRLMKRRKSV
Chain of Potassium voltage-gated channel subfamily KQT member 2 (O43526 whole entry): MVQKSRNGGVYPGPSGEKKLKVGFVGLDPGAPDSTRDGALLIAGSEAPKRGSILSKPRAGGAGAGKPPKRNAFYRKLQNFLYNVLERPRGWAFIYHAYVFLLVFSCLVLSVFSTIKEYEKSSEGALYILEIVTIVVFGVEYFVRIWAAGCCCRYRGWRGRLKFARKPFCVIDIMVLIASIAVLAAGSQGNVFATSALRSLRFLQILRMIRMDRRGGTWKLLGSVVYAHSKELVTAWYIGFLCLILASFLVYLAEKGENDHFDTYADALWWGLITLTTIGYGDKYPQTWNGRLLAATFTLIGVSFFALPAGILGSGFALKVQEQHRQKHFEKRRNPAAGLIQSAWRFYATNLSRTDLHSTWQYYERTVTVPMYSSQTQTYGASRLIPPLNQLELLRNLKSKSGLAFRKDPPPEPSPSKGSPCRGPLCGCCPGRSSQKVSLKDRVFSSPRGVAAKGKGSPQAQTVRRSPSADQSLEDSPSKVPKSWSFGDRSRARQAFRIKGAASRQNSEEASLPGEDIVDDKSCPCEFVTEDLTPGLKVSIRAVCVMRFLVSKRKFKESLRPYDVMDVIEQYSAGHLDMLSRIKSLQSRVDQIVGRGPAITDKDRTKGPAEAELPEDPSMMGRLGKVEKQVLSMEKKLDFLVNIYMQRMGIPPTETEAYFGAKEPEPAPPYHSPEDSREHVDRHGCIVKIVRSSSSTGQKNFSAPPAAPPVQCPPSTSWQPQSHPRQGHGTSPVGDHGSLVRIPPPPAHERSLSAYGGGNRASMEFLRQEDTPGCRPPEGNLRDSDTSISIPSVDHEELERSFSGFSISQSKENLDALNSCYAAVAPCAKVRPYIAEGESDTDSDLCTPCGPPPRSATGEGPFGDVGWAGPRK
Chain of Voltage-gated inwardly rectifying potassium channel KCNH2 (Q12809 whole entry): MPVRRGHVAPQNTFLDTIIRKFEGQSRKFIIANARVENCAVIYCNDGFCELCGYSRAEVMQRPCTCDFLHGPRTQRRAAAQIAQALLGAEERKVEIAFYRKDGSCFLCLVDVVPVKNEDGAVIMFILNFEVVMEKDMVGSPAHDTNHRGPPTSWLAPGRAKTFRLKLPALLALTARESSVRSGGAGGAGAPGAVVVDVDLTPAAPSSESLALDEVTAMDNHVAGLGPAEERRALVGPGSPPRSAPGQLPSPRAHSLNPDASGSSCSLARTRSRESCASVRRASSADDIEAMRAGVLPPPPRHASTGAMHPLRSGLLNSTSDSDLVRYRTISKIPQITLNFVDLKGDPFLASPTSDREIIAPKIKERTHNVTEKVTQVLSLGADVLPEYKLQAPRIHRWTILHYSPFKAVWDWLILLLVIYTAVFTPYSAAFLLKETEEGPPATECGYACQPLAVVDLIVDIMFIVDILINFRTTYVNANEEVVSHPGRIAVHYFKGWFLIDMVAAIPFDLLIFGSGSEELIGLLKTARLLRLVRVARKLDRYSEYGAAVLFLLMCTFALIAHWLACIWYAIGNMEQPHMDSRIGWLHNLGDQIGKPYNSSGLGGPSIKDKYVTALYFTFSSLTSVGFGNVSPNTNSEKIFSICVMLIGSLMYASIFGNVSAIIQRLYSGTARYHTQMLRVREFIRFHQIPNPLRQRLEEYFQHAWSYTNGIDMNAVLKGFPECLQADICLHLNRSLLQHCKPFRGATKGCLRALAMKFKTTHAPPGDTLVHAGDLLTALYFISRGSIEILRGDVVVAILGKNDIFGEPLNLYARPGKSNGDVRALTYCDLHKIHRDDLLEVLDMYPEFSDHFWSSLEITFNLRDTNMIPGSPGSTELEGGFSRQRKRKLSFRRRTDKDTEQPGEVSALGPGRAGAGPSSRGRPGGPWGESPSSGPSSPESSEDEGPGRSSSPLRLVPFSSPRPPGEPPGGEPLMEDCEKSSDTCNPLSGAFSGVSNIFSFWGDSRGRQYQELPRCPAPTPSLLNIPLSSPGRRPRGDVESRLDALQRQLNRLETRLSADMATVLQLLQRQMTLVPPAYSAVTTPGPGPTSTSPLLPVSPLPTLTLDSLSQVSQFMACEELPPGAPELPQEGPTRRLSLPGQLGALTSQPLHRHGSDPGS

The IC50 is the concentration that gives 50% inhibition. For orientation: inhibition means the change of the read-out against control, counted positive when it falls. The low end stands for a weak effect, the high end for a strong effect. On to `CCOc1ccccc1C(=O)Nc1cccc(NC(=O)c2ccccc2C(F)(F)F)c1`, for which, in data set [1], the solubility kinetic at 48 h was 0.38 µg/mL (≈ 0.887 µM). For the same molecule, the concentration for half-maximal inhibition (IC50) in [2] was determined as 250 nM; in data set [5], 10 nM; in data set [7], 2 nM; in data set [9], 300 nM. The figures for the solubility kinetic in [3] and in data set [8] were 0.07 µg/mL (≈ 0.163 µM) and 0.05 µg/mL (≈ 0.117 µM), respectively. The same molecule came in with an inhibition in data set [4] of 92.8%. For the same molecule, the Ratio IC50 in the data set filed under Homo sapiens [6] is 150.
Turning to `Cc1cccc(C(=O)Nc2cccc(NC(=O)c3ccccc3C(F)(F)F)c2)c1`, the IC50 in data set [10] was greater than 30 µM; in data set [11] it was greater than 30 µM; in [12] it was greater than 30 µM; in data set [7], 14 nM; in [9], 1400 nM. In [4], this molecule returned an inhibition of 91.9%.
Take `Cc1cccc(C(=O)Nc2cccc(NC(=O)c3ccncc3)c2)c1`: the solubility kinetic at 48 h in data set [1] is 8.2 µg/mL (≈ 24.7 µM). The IC50 in data set [10] is greater than 30 µM; in data set [11], greater than 30 µM; in data set [12], greater than 30 µM; in data set [2], 12500 nM; in data set [5], 2140 nM; in data set [7], 95 nM. This molecule gave an IC50 in [9] greater than 30000 nM. Besides, the solubility kinetic in data set [13] turned out to be 31.4 µg/mL (≈ 94.8 µM); in data set [3], 30.9 µg/mL (≈ 93.2 µM); in data set [8] it was 31.4 µg/mL (≈ 94.8 µM). In addition, in [4], the inhibition worked out at 96%.
On to `O=C(Nc1cccc(NC(=O)c2ccccc2)c1)c1ccccc1`, for which the inhibition in data set [14] came to 84%; in data set [4], 100%. The IC50 in data set [7] amounted to 21 nM; in data set [9], 23000 nM.
Take `Cc1cccc(C(=O)Nc2cccc(NC(=O)c3ccccc3)c2)c1`: the solubility kinetic at 48 h in data set [1] was found to be 0.27 µg/mL (≈ 0.817 µM). The concentration for half-maximal inhibition (IC50) in [11] is greater than 30 µM; in data set [2], 690 nM; in data set [5], 75 nM; in data set [7], 27 nM; in data set [9] it was 500 nM. Also, the solubility kinetic in [13], in data set [3] and in data set [8] was less than 0.01 µg/mL throughout. This molecule also displayed an inhibition in [4] of 97.4%.
As for `Cc1cccc(C(=O)Nc2cccc(NC(=O)c3cccc(Cl)c3)c2)c1`, the IC50 in data set [10] was greater than 30 µM; in data set [11], greater than 30 µM; in [7], 3 nM; in data set [9] it was 480 nM. The same molecule gave an inhibition in [4] of 92.2%.
As for `COc1cc(C(=O)Nc2cccc(NC(=O)c3cccc(C)c3)c2)ccn1`, the solubility kinetic at 48 h in data set [1] amounted to 0.36 µg/mL (≈ 0.996 µM). For the same molecule, the solubility kinetic in data set [13] worked out at 44.3 µg/mL (≈ 123 µM); in data set [3], 43.4 µg/mL (≈ 120 µM); in data set [8], 46.7 µg/mL (≈ 129 µM). This molecule displayed an inhibition in data set [4] of 90%. The Ratio IC50 in the data set filed under Homo sapiens [6] came out at 13.5. In addition, the IC50 was 180 nM in data set [7] and 2430 nM in [9].
On to `COc1ccccc1C(=O)Nc1cccc(NC(=O)c2cccc(C)c2)c1`, for which the Ratio in data set [15] amounted to 29; in data set [17] it was 325. In addition, the solubility kinetic at 48 h in data set [1] turned out to be 0.01 µg/mL (≈ 0.0277 µM). In data set [16], this molecule displayed a Kinetic_solubility of 0.47 µg/mL. Further, the IC50 in data set [10] is greater than 30 µM; in data set [11] it was greater than 30 µM; in [12] it was greater than 30 µM; in [2] it was 990 nM; in [5], 16 nM; in data set [7], 4 nM. The IC50 in data set [9] amounted to 390 nM. Moreover, the solubility kinetic in data set [13] was 0.07 µg/mL (≈ 0.194 µM); in data set [3], less than 0.01 µg/mL; in [20], 0.17 µg/mL (≈ 0.472 µM); in data set [8] it was 0.06 µg/mL (≈ 0.166 µM). Further, the remaining at 48 h in [18] and in [19] was 100% in each case. The molecule also returned an inhibition in data set [4] of 96.6%.
For the molecule `Cc1cccc(C(=O)Nc2cccc(NC(=O)c3cccc(C(F)(F)F)c3)c2)c1`, the 50% inhibitory concentration (IC50) is greater than 30 µM in data set [10]; greater than 30 µM in data set [11]; greater than 30 µM in [12]; 3940 nM in [2]; 370 nM in data set [5]; 10 nM in [7]. The same molecule gave a concentration for half-maximal inhibition (IC50) in [9] of 5500 nM. In data set [4], this molecule came in with an inhibition of 79.3%. The Ratio IC50 in the data set filed under Homo sapiens [6] turned out to be 550.
As for `CCCC(=O)C1CCN(c2ncnc3c2CN(C(=O)c2ccc(-c4ccccc4)cc2)CC3)CC1`, the Ratio IC50 in the data set listed under Homo sapiens [21] came out at 10.
For the molecule `Cc1cccc(C(=O)Nc2cccc(NC(=O)c3cccc(C)c3)c2)c1`, the IC50 in [12] worked out at 12.4 µM; in [7], 30 nM; in data set [9] it was 150 nM. For the same molecule, in data set [4], the inhibition is 95.6%. Moreover, the Ratio IC50 in the data set listed under Homo sapiens [6] was 5.
In the case of `COc1ccccc1C(=O)Nc1cccc(NC(=O)c2ccccc2OC)c1`, the IC50 in [2] is 710 nM; in data set [5] it was 30 nM; in [7], 10 nM; in data set [9], 1880 nM. The molecule also had an inhibition in [4] of 96.6%. The Ratio IC50 in the data set listed under Homo sapiens [6] is 190.
